{
  "source": "ChEMBL document CHEMBL4842325",
  "about": "“Lanosterol 14α-demethylase (CYP51)/histone deacetylase (HDAC) dual inhibitors for treatment of Candida tropicalis and Cryptococcus neoformans infections” (Eur J Med Chem, 2021)",
  "key": {"Candida tropicalis [1]": {"tested_on": "Candida tropicalis", "assay": "Inhibition of CYP51 in Candida tropicalis 5008 assessed as eburicol level at 4 ug/ml by GC-MS analysis", "set-up": "scale not given: the % may be the effect or the level left", "conditions": "dose 4.0 µg/ml"}, "Candida albicans [2]": {"tested_on": "Candida albicans", "assay": "Antifungal activity against fluconazole-sensitive Candida albicans 10061 assessed as inhibition of fungal growth", "type": "functional"}, "Candida tropicalis [3]": {"tested_on": "Candida tropicalis", "assay": "Inhibition of CYP51 in Candida tropicalis 5008 assessed as unknown sterol level at 4 ug/ml by GC-MS analysis (reference value: 6.48%)", "set-up": "scale not given: the % may be the effect or the level left", "conditions": "dose 4.0 µg/ml"}, "Cryptococcus neoformans [4]": {"tested_on": "Cryptococcus neoformans", "assay": "Inhibition of biofilm formation in Cryptococcus neoformans H99 at 64 ug/ml incubated for 24 hrs by XTT reduction assay", "type": "functional", "method_in_brief": "(§1)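 C. tropicalis 5008 or C. neoformans H99 from exponential YEPD culture diluted in RPMI 1640 to 1 × 10⁶ CFU/mL. Adhesion at 37 °C for 1.5 h. Results given as percent inhibition versus untreated wells. Three independent experiments, mean ± SD, t-test.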"}, "Cryptococcus neoformans [5]": {"tested_on": "Cryptococcus neoformans", "assay": "Downregulation of HOS3 mRNA expression in Cryptococcus neoformans H99 at 2 ug/ml measured after 24 hrs by qRT-PCR analysis", "type": "functional", "conditions": "dose 2.0 µg/ml", "method_in_brief": "(§2)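 Exponentially growing C. neoformans H99 inoculated into 50 mL YPD with compound and incubated 35 °C for 24 h. Cells ground in liquid nitrogen before total RNA isolation, then reverse transcription and real-time RT-qPCR. Means ± SD of three independent assays.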"}, "Candida tropicalis [6]": {"tested_on": "Candida tropicalis", "assay": "Downregulation of ERG11 mRNA expression in Candida tropicalis 5008 at 4 ug/ml measured after 24 hrs by qRT-PCR analysis", "type": "functional", "conditions": "dose 4.0 µg/ml", "method_in_brief": "(§3)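 Exponential-phase C. tropicalis 5008 inoculated into 10 mL YPD with compound at several concentrations, DMSO as blank control. Incubated 35 °C for 24 h. Total RNA isolated on columns and reverse-transcribed. Real-time RT-PCR with ACT1 as internal control. Mean of 3 independent assays ± SD.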"}, "Candida tropicalis [7]": {"tested_on": "Candida tropicalis", "assay": "Antifungal activity against fluconazole-resistant Candida tropicalis 5008 assessed as inhibition of cell proliferation at 32 ug/ml measured for 48 hrs by time growth curve assay", "type": "functional, organism-based", "conditions": "dose 32.0 µg/ml", "method_in_brief": "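Exponential-phase cells from YEPD resuspended in 3 mL fresh RPMI 1640 at 1 × 10⁵ cells/mL (C. tropicalis 5008) or 1 × 10⁶ cells/mL (C. neoformans H99). Compound at several concentrations; cultures shaken at 240 rpm, 30 °C. Growth read as OD₆₃₀ at 0, 6, 12, 24, 36 and 48 h. Done in triplicate.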"}, "Cryptococcus neoformans [8]": {"tested_on": "Cryptococcus neoformans", "assay": "Downregulation of RPD3 mRNA expression in Cryptococcus neoformans H99 at 2 ug/ml measured after 24 hrs by qRT-PCR analysis", "type": "functional", "conditions": "dose 2.0 µg/ml", "method_in_brief": "as §2"}, "Candida tropicalis [9]": {"tested_on": "Candida tropicalis", "assay": "Inhibition of CYP51 in Candida tropicalis 5008 assessed as obtusifoliol level at 4 ug/ml by GC-MS analysis", "set-up": "scale not given: the % may be the effect or the level left", "conditions": "dose 4.0 µg/ml"}, "Candida tropicalis [10]": {"tested_on": "Candida tropicalis", "assay": "microbe, parasite or virus in culture", "type": "functional", "conditions": "3890, time 48 hrs"}, "Cryptococcus neoformans [11]": {"tested_on": "Cryptococcus neoformans", "assay": "Antifungal activity against Cryptococcus neoformans H99 infected in ICR mouse model assessed as reduction in fungal burden in brain at 20 mg/kg, po administered once a day for 5 days", "type": "functional, organism-based", "conditions": "time 5.0 day", "method_in_brief": "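Immunosuppression by intraperitoneal cyclophosphamide 24 h before infection. Infected on day 0 by intravenous 2 × 10⁵ CFU C. neoformans H99. Oral treatment once daily for 5 consecutive days, starting 24 h post infection; saline group as blank. Brains taken on day 6 and homogenized, dilutions plated on SDA at 35 °C for 48 h. Colonies counted for burden; groups compared by ANOVA.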"}, "Candida tropicalis [12]": {"tested_on": "Candida tropicalis", "assay": "Antifungal activity against Candida tropicalis 5008 assessed as inhibition of fungal filamentation by measuring reduction in hyphae formation at 1 ug/ml incubated for 7 hrs by cell inverted imaging microscopic analysis", "type": "functional, organism-based", "conditions": "dose 1.0 µg/ml", "method_in_brief": "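C. tropicalis 5008 from exponential YEPD culture diluted in spider medium to 1 × 10⁵ CFU/mL. Compound added at several concentrations, with fluconazole as positive drug. Incubated 37 °C for 7 h, then morphology compared with the no-drug group by live-cell inverted microscopy.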"}, "Candida tropicalis [13]": {"tested_on": "Candida tropicalis", "assay": "Downregulation of CDR1 mRNA expression in Candida tropicalis 5008 at 4 ug/ml measured after 24 hrs by qRT-PCR analysis", "type": "functional", "conditions": "dose 4.0 µg/ml", "method_in_brief": "as §3"}, "Candida albicans [14]": {"tested_on": "Candida albicans", "assay": "microbe, parasite or virus in culture", "type": "functional", "conditions": "0304103"}, "Cryptococcus neoformans [15]": {"tested_on": "Cryptococcus neoformans", "assay": "Downregulation of HOS1 mRNA expression in Cryptococcus neoformans H99 at 2 ug/ml measured after 24 hrs by qRT-PCR analysis", "type": "functional", "conditions": "dose 2.0 µg/ml", "method_in_brief": "as §2"}, "[16]": {"assay": "Inhibition of HDAC in Candida tropicalis 5008 using Boc-Lys(Ac)-AMC as substrate preincubated with protoplast for 12 hrs followed by incubation with substrate for 6 hrs by fluorimetric assay", "method_in_brief": "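Whole-cell assay on C. tropicalis 5008, 100 mg wet weight of exponential-phase cells. Cell wall removed with snailase to give protoplasts, which were dispersed in PBS. Protoplasts incubated with compound at 35 °C for 12 h. Boc-Lys(Ac)-AMC then added to a final 30 µM and incubated 37 °C for 6 h. Stop solution added, 37 °C for 2 h. Fluorescence read at Ex 360/Em 460 nm and converted to HDAC inhibition rate.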"}, "Candida tropicalis [17]": {"tested_on": "Candida tropicalis", "assay": "Inhibition of biofilm formation in Candida tropicalis 5008 at 64 ug/ml incubated for 24 hrs by XTT reduction assay", "type": "functional", "method_in_brief": "as §1"}, "Candida tropicalis [18]": {"tested_on": "Candida tropicalis", "assay": "Inhibition of CYP51 in Candida tropicalis 5008 assessed as ergosterol level at 4 ug/ml by GC-MS analysis (reference value: 84.91%)", "set-up": "scale not given: the % may be the effect or the level left", "conditions": "dose 4.0 µg/ml"}, "Cryptococcus neoformans [19]": {"tested_on": "Cryptococcus neoformans", "assay": "Downregulation of CAP64 gene expression in Cryptococcus neoformans H99 at 2 ug/ml measured after 24 hrs by qRT-PCR analysis", "type": "functional", "conditions": "dose 2.0 µg/ml", "method_in_brief": "as §2"}, "Candida albicans [20]": {"tested_on": "Candida albicans", "assay": "Antifungal activity against fluconazole-sensitive Candida albicans 9770 assessed as inhibition of fungal growth", "type": "functional"}, "Candida albicans [21]": {"tested_on": "Candida albicans", "assay": "microbe, parasite or virus in culture", "type": "functional", "conditions": "7781"}, "Cryptococcus neoformans [22]": {"tested_on": "Cryptococcus neoformans", "assay": "Downregulation of CLR62 mRNA expression in Cryptococcus neoformans H99 at 2 ug/ml measured after 24 hrs by qRT-PCR analysis", "type": "functional", "conditions": "dose 2.0 µg/ml", "method_in_brief": "as §2"}, "Cryptococcus neoformans [23]": {"tested_on": "Cryptococcus neoformans", "assay": "Inhibition of CYP51 in Cryptococcus neoformans H99 assessed as eburicol level at 4 ug/ml by GC-MS analysis (reference value: 39.82%)", "set-up": "scale not given: the % may be the effect or the level left", "conditions": "dose 4.0 µg/ml"}, "Cryptococcus neoformans [24]": {"tested_on": "Cryptococcus neoformans", "assay": "Downregulation of CAP59 gene expression in Cryptococcus neoformans H99 at 2 ug/ml measured after 24 hrs by qRT-PCR analysis", "type": "functional", "conditions": "dose 2.0 µg/ml", "method_in_brief": "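Exponential-phase C. neoformans H99 inoculated into 50 mL YPD with compound. Incubated 35 °C for 24 h, then cultures ground in liquid nitrogen for RNA isolation. Transcript levels of capsule-associated genes quantified by RT-qPCR. Three independent experiments, mean ± SD, t-test.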"}, "Cryptococcus neoformans [25]": {"tested_on": "Cryptococcus neoformans", "assay": "Inhibition of capsule formation in Cryptococcus neoformans H99 assessed as reduction in capsule size at 40 to 50 ug/ml incubated for 24 hrs by laser scanning confocal microscopic analysis", "type": "functional", "conditions": "dose 40-50 µg/ml", "method_in_brief": "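Exponential C. neoformans H99 resuspended in PBS at 1 × 10⁷ cells/mL. Cells cultured in DMEM with FBS and compound at 37 °C under 10% CO₂ for 24 h, with an untreated control. Stained with India ink and imaged by laser scanning confocal microscopy at 63×, 10 random fields. Whole-cell and cell-body diameters measured to derive capsule size.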"}},
  "note": "Calls of active or inactive are those of the source. The rule behind the calls is not given here.",
  "data": [
    {"compound": "O=C(CCCCCCCOc1ccc(CN2CCN(CC(O)(Cn3cncn3)c3ccc(F)cc3F)CC2)cc1)NO", "note": "(stereo not given)", "values": [
      {"measurement": "Activity", "setting": "Candida tropicalis [1]", "value": 69.3, "unit": "%"},
      {"measurement": "MIC80", "setting": "Candida albicans [2]", "value": 16, "unit": "µg/mL"},
      {"measurement": "Activity", "setting": "Candida tropicalis [3]", "value": 1.31, "unit": "%"},
      {"measurement": "inhibition at 64 µg/mL", "setting": "Cryptococcus neoformans [4]", "value": 70, "unit": "%"},
      {"measurement": "inhibition", "setting": "Cryptococcus neoformans [5]", "value": "Active"},
      {"measurement": "inhibition", "setting": "Candida tropicalis [6]", "value": "Active"},
      {"measurement": "Activity", "setting": "Candida tropicalis [7]", "value": "Active"},
      {"measurement": "inhibition", "setting": "Cryptococcus neoformans [8]", "value": "Active"},
      {"measurement": "Activity", "setting": "Candida tropicalis [9]", "value": 16, "unit": "%"},
      {"measurement": "MIC80", "setting": "Candida tropicalis [10]", "value": 0.5, "unit": "µg/mL"},
      {"measurement": "Activity", "setting": "Cryptococcus neoformans [11]", "value": "Active"},
      {"measurement": "Activity", "setting": "Candida tropicalis [12]", "value": "Active"},
      {"measurement": "inhibition", "setting": "Candida tropicalis [13]", "value": "Active"},
      {"measurement": "MIC80", "setting": "Candida albicans [14]", "value": 8, "unit": "µg/mL"},
      {"measurement": "inhibition", "setting": "Cryptococcus neoformans [15]", "value": "Active"},
      {"measurement": "IC50", "setting": "[16]", "value": 2380, "unit": "nM"},
      {"measurement": "inhibition at 64 µg/mL", "setting": "Candida tropicalis [17]", "value": 100, "unit": "%"},
      {"measurement": "Activity", "setting": "Candida tropicalis [18]", "value": 1.51, "unit": "%"},
      {"measurement": "inhibition", "setting": "Cryptococcus neoformans [19]", "value": "inactive"},
      {"measurement": "MIC80", "setting": "Candida albicans [20]", "value": 16, "unit": "µg/mL"},
      {"measurement": "MIC80", "setting": "Candida albicans [21]", "value": 1, "unit": "µg/mL"},
      {"measurement": "inhibition", "setting": "Cryptococcus neoformans [22]", "value": "Active"},
      {"measurement": "Activity", "setting": "Cryptococcus neoformans [23]", "value": 71.3, "unit": "%"},
      {"measurement": "inhibition", "setting": "Cryptococcus neoformans [24]", "value": "inactive"},
      {"measurement": "inhibition", "setting": "Cryptococcus neoformans [25]", "value": "Active"}
    ]}
  ]
}
